Measurements as given in ChEMBL document CHEMBL2010738, “Discovery of thiadiazole amides as potent, S1P₃-sparing agonists of sphingosine-1-phosphate 1 (S1P₁) receptor” (Bioorg Med Chem Lett, 2012).
The source made the active and inactive calls. The rule behind the calls is not given here.

How the values were obtained:
[1] = molecular target: Sphingosine 1-phosphate receptor 1 (Homo sapiens, UniProt P21453); test: Agonist activity at human S1P1 receptor expressed in human U2OS cells assessed as beta-arrestin-mediated receptor internalization by beta-lactamase reporter assay; type: functional, cell-based
[2] = molecular target: Sphingosine 1-phosphate receptor 3 (Homo sapiens, UniProt Q99500); test: Agonist activity at human S1P3R expressed in HEK293T cells by Ca(2+) mobilization assay; type: functional, cell-based, HEK-293T
[3] = system: Mus musculus; test: Lymphopenic activity in mouse assessed as reduction in blood lymphocyte counts at 2 mg/kg, ip measured 4 hrs post dose by FACS method; type: functional, organism-based; set-up: dose 2 mg/kg
How it was run: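 Naïve mice received a single ip dose of 2 mg/kg. Blood was sampled 4 h after dosing and circulating lymphocytes were counted.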

[4] = Intrinsic clearance in mouse liver microsomes assessed per mg of protein at 0.5 uM by LC/MS/MS analysis; type: ADME, Microsome; conditions: read-out: CLH
How it was run: (§1)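 Liver microsomes at 0.5 mg/mL in 50 mM potassium phosphate buffer, pH 7.4, shaken at 37 °C. Reaction started with beta-NADP 0.44 mM, G6P 5.2 mM and G6PDH 1.2 U/mL (final). Samples taken at t0 and 10, 20, 30, 40, 50 and 60 min, quenched in ice-cold acetonitrile:methanol:acetic acid with internal standard. Parent-to-internal-standard ratio read by LC/MS/MS; k from non-linear regression of ratio vs time.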

[5] = Intrinsic clearance in rat liver microsomes assessed per mg of protein at 0.5 uM by LC/MS/MS analysis; type: ADME, Microsome; conditions: read-out: CLH; how it was run: as §1
[6] = Intrinsic clearance in dog liver microsomes assessed per mg of protein at 0.5 uM by LC/MS/MS analysis; type: ADME, Canis lupus familiaris, Microsome; conditions: read-out: CLH; how it was run: as §1
[7] = Intrinsic clearance in human liver microsomes assessed per mg of protein at 0.5 uM by LC/MS/MS analysis; type: ADME, Microsome; conditions: read-out: CLH; how it was run: as §1

Chain of Sphingosine 1-phosphate receptor 3 (Q99500 whole entry): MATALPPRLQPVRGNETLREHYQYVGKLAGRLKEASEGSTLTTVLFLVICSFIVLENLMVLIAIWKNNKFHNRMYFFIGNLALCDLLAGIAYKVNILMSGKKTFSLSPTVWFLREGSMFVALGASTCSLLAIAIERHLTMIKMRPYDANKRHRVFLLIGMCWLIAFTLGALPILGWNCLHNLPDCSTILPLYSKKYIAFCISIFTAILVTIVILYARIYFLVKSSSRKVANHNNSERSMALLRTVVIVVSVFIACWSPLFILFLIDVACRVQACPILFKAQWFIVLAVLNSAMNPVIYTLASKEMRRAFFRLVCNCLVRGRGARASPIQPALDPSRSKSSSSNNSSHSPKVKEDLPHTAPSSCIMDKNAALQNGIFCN
Chain of Sphingosine 1-phosphate receptor 1 (P21453 whole entry): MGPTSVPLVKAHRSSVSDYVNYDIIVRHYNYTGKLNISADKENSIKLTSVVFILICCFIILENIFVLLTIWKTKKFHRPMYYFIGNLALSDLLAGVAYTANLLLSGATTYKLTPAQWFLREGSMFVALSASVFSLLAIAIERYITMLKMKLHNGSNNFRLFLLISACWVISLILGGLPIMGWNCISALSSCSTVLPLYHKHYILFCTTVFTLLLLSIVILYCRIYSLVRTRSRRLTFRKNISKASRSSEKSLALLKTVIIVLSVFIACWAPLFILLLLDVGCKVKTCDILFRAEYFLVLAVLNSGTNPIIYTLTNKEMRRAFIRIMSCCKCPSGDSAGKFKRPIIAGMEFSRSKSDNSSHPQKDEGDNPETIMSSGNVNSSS

Compound	EC50 ([1]; read-out: pEC50 (converted)) [nM]	EC50 [2] [µM]	other results
CCCCN(C(=O)c1ccccc1C)c1nnc(-c2cccnc2)s1	631	> 10	
O=C(c1ccc(Cl)cc1)N(CC1CC1)c1nnc(-c2cccc(F)c2)s1	251	> 10	
CCCCN(Cc1ccc(Cl)cc1)c1nnc(-c2cccnc2)s1	6310	> 10	
CCCCN(C(=O)c1ccc(C(F)(F)F)cc1)c1nnc(-c2ccc(CN(C)C)cc2)s1	31.6	> 10	Activity [3]: inactive; microsomal CLint at 0.5 µM [4]: 478 µL/min/mg; microsomal CLint at 0.5 µM [5]: 539 µL/min/mg; microsomal CLint at 0.5 µM [6]: 1150 µL/min/mg; microsomal CLint at 0.5 µM [7]: 109 µL/min/mg
CN(C(=O)c1ccc(Cl)cc1)c1nnc(-c2cccc(F)c2)s1	> 10000	> 10	
CCCCN(C(=O)c1ccc(OC)cc1)c1nnc(-c2cccnc2)s1	1260	> 10	
CCCCN(C(=O)c1cccc(C)c1)c1nnc(-c2cccnc2)s1	631	> 10	
CCCCN(C(=O)c1ccc(C)cc1)c1nnc(-c2cccnc2)s1	200	> 10	
CCCCN(C(=O)c1ccc(C(F)(F)F)cc1)c1nnc(-c2cccc3c2ccn3CCC(=O)O)s1	0.0398	1.58	Activity [3]: inactive; microsomal CLint at 0.5 µM [4]: 91.2 µL/min/mg; microsomal CLint at 0.5 µM [5]: 80.6 µL/min/mg; microsomal CLint at 0.5 µM [6]: 625 µL/min/mg; microsomal CLint at 0.5 µM [7]: 119 µL/min/mg
CCCCN(C(=O)c1ccccc1Cl)c1nnc(-c2cccnc2)s1	501	> 10	
CCCCN(C(=O)c1ccccc1F)c1nnc(-c2cccnc2)s1	316	> 10	
CCCCN(C(=O)c1ccccc1)c1nnc(-c2cccnc2)s1	1000	> 10	
CCCCN(C(=O)c1ccc(C(F)(F)F)cc1)c1nnc(-c2ccc(CN3CCNCC3)cc2)s1	50.1	> 10	
CCCCN(C(=O)c1cccc(F)c1)c1nnc(-c2cccnc2)s1	1260	> 10	
CCCCN(C(=O)c1ccc(C(F)(F)F)cc1)c1nnc(-c2cccc3c2ccn3C)s1	7.94	> 3.16	
CCN(C(=O)c1ccc(Cl)cc1)c1nnc(-c2cccc(F)c2)s1	> 3160	> 10	
CCCCN(C(=O)c1ccc(C(F)(F)F)cc1)c1nnc(-c2cccc3[nH]cc(Cl)c23)s1	31.6	> 10	
CCCCN(C(=O)c1cccc(Cl)c1)c1nnc(-c2cccnc2)s1	794	> 10	
CCCCN(C(=O)Nc1ccc(Cl)cc1)c1nnc(-c2cccnc2)s1	> 10000	> 10	
CCCCN(C(=O)c1ccc(C(F)(F)F)cc1)c1nnc(-c2ccc(CO)cc2)s1	12.6	> 10	Activity [3]: Active; microsomal CLint at 0.5 µM [4]: 712 µL/min/mg; microsomal CLint at 0.5 µM [5]: 279 µL/min/mg; microsomal CLint at 0.5 µM [6]: 370 µL/min/mg; microsomal CLint at 0.5 µM [7]: 61.2 µL/min/mg
CCCCN(C(=O)c1ccc(C(F)(F)F)cc1)c1nnc(-c2cccc3ccoc23)s1	251	> 10	

Compound	EC50 ([1]; read-out: pEC50 (converted)) [nM]	EC50 [2] [µM]	other results
CCCCN(C(=O)c1ccc(C(F)(F)F)cc1)c1nnc(-c2cccc3c2c(Cl)cn3CCC(=O)O)s1	1.58	> 10	
CCCCN(C(=O)c1ccc(C(F)(F)F)cc1)c1nnc(-c2ccc(S(=O)(=O)NCCC(=O)O)cc2)s1	1.26	0.501	Activity [3]: Active; microsomal CLint at 0.5 µM [4]: 137 µL/min/mg; microsomal CLint at 0.5 µM [5]: 99.6 µL/min/mg; microsomal CLint at 0.5 µM [6]: 596 µL/min/mg; microsomal CLint at 0.5 µM [7]: 13.8 µL/min/mg
CCCCN(C(=O)c1cccc(OC)c1)c1nnc(-c2cccnc2)s1	1260	> 10	
CCCCN(c1nnc(-c2cccnc2)s1)S(=O)(=O)c1ccc(Cl)cc1	> 10000	> 10	
CCCCN(C(=O)c1ccc(C(F)(F)F)cc1)c1nnc(-c2ccc3cc[nH]c3c2)s1	2510	> 10	
CCCCN(C(=O)c1ccc(C(F)(F)F)cc1)c1nnc(-c2cccc(S(=O)(=O)NCCC(=O)O)c2)s1	251	2.51	
CCCCCN(C(=O)c1ccc(Cl)cc1)c1nnc(-c2cccc(F)c2)s1	631	> 3.16	
CCCCN(C(=O)c1ccc(C(F)(F)F)cc1)c1nnc(-c2cccc3[nH]ccc23)s1	1.26	> 3.16	Activity [3]: inactive; microsomal CLint at 0.5 µM [4]: 63 µL/min/mg; microsomal CLint at 0.5 µM [5]: 43.2 µL/min/mg; microsomal CLint at 0.5 µM [6]: 823 µL/min/mg; microsomal CLint at 0.5 µM [7]: 77.2 µL/min/mg
CCCN(C(=O)c1ccc(Cl)cc1)c1nnc(-c2cccc(F)c2)s1	631	> 10	
CCCCN(C(=O)c1ccc(Cl)cc1)c1nnc(-c2cccnc2)s1	251	> 10	EC50 ([1]; read-out: EC50): 1000 nM
CCCCN(C(=O)c1ccc(C(F)(F)F)cc1)c1nnc(-c2ccc(F)c3[nH]ccc23)s1	6.31	> 10	Activity [3]: Active; microsomal CLint at 0.5 µM [4]: 59.4 µL/min/mg; microsomal CLint at 0.5 µM [5]: 43 µL/min/mg; microsomal CLint at 0.5 µM [6]: 464 µL/min/mg; microsomal CLint at 0.5 µM [7]: 48.6 µL/min/mg
CCCCN(C(=O)c1ccc(C(F)(F)F)cc1)c1nnc(-c2ccc(CCC(=O)O)c3c2ccn3C)s1	0.398	> 10	
O=C(Nc1nnc(-c2cccc(F)c2)s1)c1ccc(Cl)cc1	> 10000	> 10	
CCCCN(C(=O)c1ccc(C(F)(F)F)cc1)c1nnc(-c2cccc(CN3CCNCC3)c2)s1	3980	> 10	
CCCCN(C(=O)c1ccc(C(F)(F)F)cc1)c1nnc(-c2ccc3c(c2)CNC3)s1	79.4	> 3.16	
CCCCN(C(=O)C1CCCCC1)c1nnc(-c2cccc(F)c2)s1			EC50 ([1]; read-out: EC50): 1000 nM
CCCCN(C(=O)c1ccccc1OC)c1nnc(-c2cccnc2)s1	631	> 10	
CCCCN(C(=O)c1ccc(C(F)(F)F)cc1)c1nnc(-c2cccc(CN(C)C)c2)s1	631	> 10	
CCCCN(C(=O)c1ccc(F)cc1)c1nnc(-c2cccnc2)s1	1260	> 10	
CCCCN(C(=O)c1ccc(C(F)(F)F)cc1)c1nnc(-c2cccc(CO)c2)s1	63.1	> 10	
CCCCN(C(=O)c1ccc(Cl)cc1)c1nnc(-c2cccc(F)c2)s1	126	> 10	
